{"source": "ChEMBL document CHEMBL4392836", "about": "“Second-generation aryl isonitrile compounds targeting multidrug-resistant Staphylococcus aureus” (Bioorg Med Chem, 2019)", "key": {"Staphylococcus aureus [1]": {"tested_on": "Staphylococcus aureus", "test": "Antibacterial activity against methicillin-resistant Staphylococcus aureus NRS123 USA400 after 18 to 24 hrs by broth microdilution assay", "format": "functional", "in_short": "(§1)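 CLSI broth microdilution with modifications. Bacteria cultured in TSB and exposed to compounds or control antibiotics in triplicate. Plates incubated aerobically at 37 °C for 18–24 h. MIC is the lowest concentration preventing visible growth.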"}, "Staphylococcus aureus [2]": {"tested_on": "Staphylococcus aureus", "test": "Antibacterial activity against methicillin-resistant Staphylococcus aureus USA300 infected in Balb/c mouse assessed as reduction in bacterial burden in wounded skin area at 2% administered topically twice daily for 5 consecutive days measured 12 hrs post last dose relative to control", "format": "functional", "design": "scale not given: the % may be the effect or the level left", "in_short": "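Eight-week-old female Balb/c mice (n = 5 per group) received an intradermal injection of 40 μL of 1.32 × 10⁹ CFU/mL MRSA USA300. From abscess formation (~48 h), a 2% suspension in petroleum jelly was applied topically twice daily for 5 days, with a vehicle-only group. Mice were euthanized 12 h after the last dose. Wounds were homogenized in PBS, serially diluted and plated on mannitol salt agar (≥16 h, 37 °C). CFU reduction was calculated against vehicle.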"}, "Mus musculus": {"tested_on": "Mus musculus", "test": "Induction of inflammation in wounded skin area of Balb/c mouse infected with methicillin-resistant Staphylococcus aureus USA300 at 2% administered topically twice daily for 5 consecutive days measured 4 times daily during compound dosing", "format": "organism-based", "conditions": "in vivo, topical_or_ocular", "in_short": "(§2)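 Female Balb/c mice with intradermal MRSA USA300 abscesses were treated topically twice daily for 5 days with a 2% suspension in petroleum jelly, alongside a vehicle group. Mice were checked at least four times daily during infection and treatment for adverse reactions. Wounds were examined for inflammation and toxicity.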"}, "[3]": {"test": "Toxicity in wounded skin area of Balb/c mouse infected with methicillin-resistant Staphylococcus aureus USA300 at 2% administered topically twice daily for 5 consecutive days measured 4 times daily during compound dosing", "conditions": "in vivo, topical_or_ocular", "in_short": "as §2"}, "Staphylococcus aureus [4]": {"tested_on": "Staphylococcus aureus", "test": "Antibacterial activity against methicillin-resistant Staphylococcus aureus USA300 NRS384 after 18 to 24 hrs by broth microdilution assay", "format": "functional", "in_short": "as §1"}, "Acinetobacter baumannii [5]": {"tested_on": "Acinetobacter baumannii", "test": "Antibacterial activity against Acinetobacter baumannii BAA1605 after 18 to 24 hrs by broth microdilution assay", "format": "functional", "in_short": "(§3)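 Broth microdilution MIC per CLSI guidelines with modifications. Bacteria grown in TSB and exposed to compounds or control antibiotics in triplicate. Plates incubated aerobically at 37 °C for 18–24 h. MIC taken as the lowest concentration with no visible growth.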"}, "Enterobacter cloacae [6]": {"tested_on": "Enterobacter cloacae", "test": "Antibacterial activity against Enterobacter cloacae BAA1134 after 18 to 24 hrs by broth microdilution assay", "format": "functional", "in_short": "as §3"}, "Klebsiella pneumoniae [7]": {"tested_on": "Klebsiella pneumoniae", "test": "Antibacterial activity against Klebsiella pneumoniae ATCC BAA-1705 after 18 to 24 hrs by broth microdilution assay", "format": "functional", "in_short": "as §3"}, "Pseudomonas aeruginosa [8]": {"tested_on": "Pseudomonas aeruginosa", "test": "Antibacterial activity against Pseudomonas aeruginosa ATCC 15442 after 18 to 24 hrs by broth microdilution assay", "format": "functional", "in_short": "as §3"}, "Acinetobacter baumannii [9]": {"tested_on": "Acinetobacter baumannii", "test": "Antibacterial activity against Acinetobacter baumannii BAA1605 after 18 to 24 hrs in presence of colistin by broth microdilution assay", "format": "functional", "in_short": "(§4)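 To permeabilize the outer membrane, CLSI broth microdilution in TSB (triplicate) was run with subinhibitory colistin: ¼ × MIC for A. baumannii, E. cloacae and E. coli strains, and P. aeruginosa; ½ × MIC for K. pneumoniae. Plates incubated aerobically at 37 °C for 18–24 h. MIC taken as the lowest concentration with no visible growth.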"}, "Enterobacter cloacae [10]": {"tested_on": "Enterobacter cloacae", "test": "Antibacterial activity against Enterobacter cloacae BAA1134 after 18 to 24 hrs in presence of colistin by broth microdilution assay", "format": "functional", "in_short": "as §4"}, "Klebsiella pneumoniae [11]": {"tested_on": "Klebsiella pneumoniae", "test": "Antibacterial activity against Klebsiella pneumoniae ATCC BAA-1705 after 18 to 24 hrs in presence of colistin by broth microdilution assay", "format": "functional", "in_short": "as §4"}, "Pseudomonas aeruginosa [12]": {"tested_on": "Pseudomonas aeruginosa", "test": "Antibacterial activity against Pseudomonas aeruginosa ATCC 15442 after 18 to 24 hrs in presence of colistin by broth microdilution assay", "format": "functional", "in_short": "as §4"}, "Escherichia coli [13]": {"tested_on": "Escherichia coli", "test": "Antibacterial activity against Escherichia coli BW25113 after 18 to 24 hrs in absence of colistin by broth microdilution method", "format": "functional", "in_short": "as §3"}, "Escherichia coli [14]": {"tested_on": "Escherichia coli", "test": "Antibacterial activity against Escherichia coli BW25113 after 18 to 24 hrs in presence of colistin by broth microdilution method", "format": "functional", "in_short": "as §4"}, "Escherichia coli [15]": {"tested_on": "Escherichia coli", "test": "Antibacterial activity against AcrAB-TolC deficient Escherichia coli […] after 18 to 24 hrs in absence of colistin by broth microdilution method", "format": "functional", "in_short": "as §3"}, "Escherichia coli [16]": {"tested_on": "Escherichia coli", "test": "Antibacterial activity against AcrAB-TolC deficient Escherichia coli […] after 18 to 24 hrs in presence of colistin by broth microdilution method", "format": "functional", "in_short": "as §4"}}}
{"smiles": "N#Cc1ccc(CCc2cccnc2)cc1", "values": [{"measurement": "MIC", "setting": "Staphylococcus aureus [1]", "value": "> 64", "unit": "µM"}]}
{"smiles": "CC(=O)O[C@H]1C[C@@]2(C)[C@@H](C[C@@H](O)[C@H]3[C@@]4(C)CC[C@@H](O)[C@@H](C)[C@@H]4CC[C@@]32C)/C1=C(\\CCC=C(C)C)C(=O)O", "note": "[FUSIDIC ACID]", "values": [{"measurement": "Activity", "setting": "Staphylococcus aureus [2]", "value": 77.78, "unit": "%"}, {"measurement": "Activity", "setting": "Mus musculus", "value": "Non-Toxic"}, {"measurement": "Activity", "setting": "[3]", "value": "Non-Toxic"}]}
{"smiles": "N#Cc1ccc(/C=C/c2ccnc3ccccc23)cc1", "values": [{"measurement": "MIC", "setting": "Staphylococcus aureus [1]", "value": "> 64", "unit": "µM"}]}
{"smiles": "N#Cc1ccc(CCC2CCNc3ccccc32)cc1", "note": "(stereo not given)", "values": [{"measurement": "MIC", "setting": "Staphylococcus aureus [1]", "value": 32, "unit": "µM"}]}
{"smiles": "N#Cc1ccc(/C=C/c2ccc(C(F)(F)F)cc2)cc1", "values": [{"measurement": "MIC", "setting": "Staphylococcus aureus [1]", "value": 32, "unit": "µM"}]}
{"smiles": "N#Cc1ccc(/C=C/c2ccccc2C#N)cc1", "values": [{"measurement": "MIC", "setting": "Staphylococcus aureus [1]", "value": 16, "unit": "µM"}]}
{"smiles": "CC/C(=C\\c1ccccc1C#N)c1ccccc1", "values": [{"measurement": "MIC", "setting": "Staphylococcus aureus [4]", "value": 4, "unit": "µM"}]}
{"smiles": "N#Cc1ccc(/C=C/c2ccco2)cc1", "values": [{"measurement": "MIC", "setting": "Staphylococcus aureus [1]", "value": 32, "unit": "µM"}]}
{"smiles": "N#Cc1ccc(CCc2ccccn2)cc1", "values": [{"measurement": "MIC", "setting": "Staphylococcus aureus [1]", "value": "> 64", "unit": "µM"}]}
{"smiles": "N#Cc1ccc(/C=C/c2ccc(F)cc2)cc1", "values": [{"measurement": "MIC", "setting": "Staphylococcus aureus [1]", "value": 64, "unit": "µM"}]}
{"smiles": "CC[C@H]1OC(=O)[C@H](C)[C@@H](O[C@H]2C[C@@](C)(OC)[C@@H](O)[C@H](C)O2)[C@H](C)[C@@H](O[C@@H]2O[C@H](C)C[C@H](N(C)C)[C@H]2O)[C@](C)(O)C[C@@H](C)C(=O)[C@H](C)[C@@H](O)[C@]1(C)O", "note": "[ERYTHROMYCIN]", "values": [{"measurement": "MIC", "setting": "Acinetobacter baumannii [5]", "value": 16, "unit": "µM"}, {"measurement": "MIC", "setting": "Enterobacter cloacae [6]", "value": "> 64", "unit": "µM"}, {"measurement": "MIC", "setting": "Klebsiella pneumoniae [7]", "value": "> 64", "unit": "µM"}, {"measurement": "MIC", "setting": "Pseudomonas aeruginosa [8]", "value": "> 64", "unit": "µM"}, {"measurement": "MIC", "setting": "Acinetobacter baumannii [9]", "value": 4, "unit": "µM"}, {"measurement": "MIC", "setting": "Enterobacter cloacae [10]", "value": 1, "unit": "µM"}, {"measurement": "MIC", "setting": "Klebsiella pneumoniae [11]", "value": 16, "unit": "µM"}, {"measurement": "MIC", "setting": "Pseudomonas aeruginosa [12]", "value": 4, "unit": "µM"}, {"measurement": "MIC", "setting": "Escherichia coli [13]", "value": 64, "unit": "µM"}, {"measurement": "MIC", "setting": "Escherichia coli [14]", "value": 1, "unit": "µM"}, {"measurement": "MIC", "setting": "Escherichia coli [15]", "value": 2, "unit": "µM"}, {"measurement": "MIC", "setting": "Escherichia coli [16]", "value": 0.5, "unit": "µM"}]}
{"smiles": "N#Cc1ccc(CCC2CCc3ccccc3N2)cc1", "note": "(stereo not given)", "values": [{"measurement": "MIC", "setting": "Staphylococcus aureus [1]", "value": 16, "unit": "µM"}]}
